In the EternaBench riboswitch data:

Assays:
MS2 coat protein [1] = assay: apparent Kd, MS2 coat protein; higher = weaker binding; RNA-MaP array
In short: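 On an Illumina sequencing chip, sequenced DNA templates served for transcription of the designed RNAs, which were then bound at room temperature by fluorescently labeled MS2 coat protein at 1.5 nM to 3 μM, with or without input ligand. Apparent Kd is the median of the fits to each cluster's binding curve. Only designs measured on at least 10 clusters were kept.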

MS2 coat protein [2] = assay: apparent Kd, MS2 coat protein; higher = weaker binding; RNA-MaP array; FMN 200 µM where present
In short: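 Each design was made on Illumina sequencing-chip clusters by stalled E. coli RNA polymerase and titrated with SNAP-549-labelled MS2 coat protein from 0.7 or 1.5 nM, doubling to 3 µM, in the absence and then the presence of constant ligand. The buffer was 100 mM Tris-HCl pH 7.5, 80 mM KCl, 4 mM MgCl2, BSA, DTT, yeast tRNA and Tween-20. The apparent Kd is the median of filtered per-cluster fits of binding curves, with green signal normalised to red-channel RNA signal and control-cluster median Fmax.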

[3] = designed as: OFF switch for flavin mononucleotide, no ligand
[4] = ligand present: flavin mononucleotide, designed as: OFF switch for flavin mononucleotide
[5] = designed as: ON switch for flavin mononucleotide, no ligand
[6] = ligand present: flavin mononucleotide, designed as: ON switch for flavin mononucleotide

Sequence | apparent Kd (MS2 coat protein [2]; [3]) [nM] | apparent Kd (MS2 coat protein [2]; [4]) [nM] | other results
GUCGUAGGCUAAGGAUAUAGUGAAAGAGUGAAGGCCUGAUCAGACAUGAGGAUCACCCAUGUGAACUAGAAGGUAGGCAAGGCU | – | – | apparent Kd (MS2 coat protein [1]; [3]): 13.5 nM; apparent Kd (MS2 coat protein [1]; [4]): 12.5 nM
GUAGGUUGCCAAGGAUAUGCGGGUACUCUUCCGAAACAUGAGGAUCACCCAUGUACUCUCCUGUAGCAGAAGGUGGCUUGGUGA | – | – | apparent Kd (MS2 coat protein [1]; [3]): 493 nM; apparent Kd (MS2 coat protein [1]; [4]): 269 nM
UAAGGACUUAUAGGAUAUGCAAACAUGAGGAUCACCCAUGUGAACCACGAAAUGACGCAGAAUAAGCAGAAGGAUAGUACGUAC | – | – | apparent Kd (MS2 coat protein [1]; [5]): 32.7 nM; apparent Kd (MS2 coat protein [1]; [6]): 25.5 nM
CGGCGGGACUCACAUGAGGAUCACCCAUGUUUAAAGGGUCAAAAGGAUAUGAAAACAGCAAGUAAUCAGAAGGUUUACCUAGUG | – | – | apparent Kd (MS2 coat protein [1]; [3]): 14.5 nM; apparent Kd (MS2 coat protein [1]; [4]): 15.8 nM
CAAGUCGGCAAGGAUAUGAAACGUAUUACAGAUUCAGAAGGUGCUACAUGAGGAUCACCCAUGUGGUCAAUACC | – | – | apparent Kd (MS2 coat protein [1]; [3]): 6.76 nM; apparent Kd (MS2 coat protein [1]; [4]): 13.1 nM
GCCCGUUAUUAGAAGGGUAUUCGGAUAUGCAUUCCUUACAUGAGGAUCACCCAUGUACCGCGAGUACAGGAUAUAAAACCGCCA | – | – | apparent Kd (MS2 coat protein [1]; [3]): 75.2 nM; apparent Kd (MS2 coat protein [1]; [4]): 69.7 nM
CCGACACAGAAGAAGGCUUUUGGUCUUAGCAGAAGAGGAUAUUCCUGUGUUCCGCGUACAUGAGGAUCACCCAUGUGUGAGCAC | – | – | apparent Kd (MS2 coat protein [1]; [3]): 6.59 nM; apparent Kd (MS2 coat protein [1]; [4]): 7.46 nM
GACUACCAGUAAGGAUAUGCUCUUAUAAAAGGAGCAGAAGGUACCUGUGACGCCUACGGGCGACAUGAGGAUCACCCAUGUUCU | – | – | apparent Kd (MS2 coat protein [1]; [5]): 692 nM; apparent Kd (MS2 coat protein [1]; [6]): 386 nM
CGCCGUGAUUAGAAGGGUGGUGGGAAUCUUAUCACAGGAUAUAAAUAGGGCCGCUACAUGAGGAUCACCCAUGUCCUCCGGUCA | – | – | apparent Kd (MS2 coat protein [1]; [3]): 200 nM; apparent Kd (MS2 coat protein [1]; [4]): 165 nM
AGGUGCAUCAAGAAGGAUGACAUGAGGAUCACCCAUGUACAAAAGGCGCGAUUUACAAAUCGUACAUAGGAUAUUGUGCAUGUU | – | – | apparent Kd (MS2 coat protein [1]; [5]): 71.2 nM; apparent Kd (MS2 coat protein [1]; [6]): 24.6 nM
UAUUGGAUAGGAUAUACAUGAGGAUCACCCAUGUUUUCAUUGGACGAGGACGCUCUUCGUAGAAGGAUCGGCUA | – | – | apparent Kd (MS2 coat protein [1]; [3]): 10.8 nM; apparent Kd (MS2 coat protein [1]; [4]): 10.2 nM
CGUGAUACUGGUAUACUCUGAAGAUCAAUUCGAGGACCGGUACGGCCGCCACUCGUUAGUAGACAUGAGGAUCACCCAUGUUAGU | – | – | apparent Kd (MS2 coat protein [1]; designed as: OFF switch for tryptophan, no ligand): 20 nM; apparent Kd (MS2 coat protein [1]; ligand present: tryptophan, designed as: OFF switch for tryptophan): 22.5 nM
AAUAUGUGAGGAUAUCAGGUGUGCUAGCGUACUGGUACAUCUGAGAAGGCACAUGAGGAUCACCCAUGUAUCUU | 24.4 | 87.4 | –
AGGAUGUUAGGAUAUCGAAGGUUGUGGCAGGCGGGAAUUUGCGAGAAGGAACAUGAGGAUCACCCAUGUGAAAU | 22.9 | 22.2 | –
ACAUAUAUUCGAGGAUAUCGGUGAUAAAUUUUACGAGAAGGCGAUAAAAGAUAUAAUCUUAUAGACAUGAGGAUCACCCAUGUA | – | – | apparent Kd (MS2 coat protein [2]; [5]): 27.3 nM; apparent Kd (MS2 coat protein [2]; [6]): 27.1 nM
GAGGAACAUGAGGAUCACCCAUGUGAGGAUAUGCAUAGUGAGCUAGUAGACGUUUAUUGCAGAAGGUACACUGA | 31.4 | 23.6 | –
AACCUAUUACAGAAGGCCAGCUACAUGAGGAUCACCCAUGUCGAGUCAUGGAGGAUAUGUAGUAAUCUGCACGCGUGCGGGCAC | – | – | apparent Kd (MS2 coat protein [2]; [5]): 49.8 nM; apparent Kd (MS2 coat protein [2]; [6]): 6.65 nM
GGAUGGACCCAGAAGGGCAGAUCCCGAGGAAUUUGAGAUGAGCGGAUAUGUAGGAUAUGGGUGGACAUGAGGAUCACCCAUGUC | – | – | apparent Kd (MS2 coat protein [2]; [5]): 176 nM; apparent Kd (MS2 coat protein [2]; [6]): 42.6 nM
UGUGCAUCAGGAUAUAUGUGGCGACCGUGAGGUCGAAGGUUACAUGAGGAUCACCCAUGUAGAAGGGAUGUACU | 63.2 | 187 | –
UGUGUUAUCGGAGGAUAUCGAUAUCAAACAUGAGGAUCACCCAUGUUGAGGAUCACCCAUGUCUACGAGAAGGCCGGCGUACUC | – | – | apparent Kd (MS2 coat protein [2]; [5]): 45.2 nM; apparent Kd (MS2 coat protein [2]; [6]): 50.6 nM
GCAGCAAUCUAAAACAUGAGGAUCACCCAUGUCGAGAGAUAUGAGGAUAUGCAUCUGAAGAAGAUGCAGAAGGCAUUGUGCUGC | – | – | apparent Kd (MS2 coat protein [2]; [5]): 8.1 nM; apparent Kd (MS2 coat protein [2]; [6]): 6.15 nM
GCCAUCGCAUGAGGAUAUGCUCGGGUUUCCCGAGCAGAAGGCAUGUCGUAAGACAUGAGGAUCACCCAUGUAGUUAAGAUGGCA | – | – | apparent Kd (MS2 coat protein [2]; [5]): 915 nM; apparent Kd (MS2 coat protein [2]; [6]): 76.8 nM
GUCAGCUCGUGAGGAUAUACAACACUGCUUCGGCAGUGUAUUAAGAACACAUGAGGAUCACCCAUGUAGAAGGCACGAGCUGAU | 4.92 | 6.08 | –
AUAAGCUCGUCAGGAUAUACGUCACUGCUUCGGCAGUGAGGUAAGAUCACAUGAGGAUCACCCAUGUAGAAGGGACGAGCUUAU | 5.65 | 14.4 | –
UGGUACUACGGAGGAUAUGGGAAGAUACAUGAGGAUCACCCAUGUUUAAGAAUGCCGAGAGGCAACUAGAAGGCCCUAGUACCU | – | – | apparent Kd (MS2 coat protein [2]; [5]): 401 nM; apparent Kd (MS2 coat protein [2]; [6]): 25.2 nM
GGACGACACAUGAACAUGAGGAUCACCCAUGUAACUAGACAUGAGGAUAUGGAUCCUAAUUGGAUCCAGAAGGCAUGGUCGUCC | – | – | apparent Kd (MS2 coat protein [2]; [5]): 179 nM; apparent Kd (MS2 coat protein [2]; [6]): 31.7 nM
UUUGACCUAGGAUAUACAUGAGGAUCACCCAUGUUCCGGUGGGUUAACGACAACCUCAGUAGAAGGAGGAGCUU | 31.8 | 58.9 | –

Sequence | apparent Kd (MS2 coat protein [2]; [3]) [nM] | apparent Kd (MS2 coat protein [2]; [4]) [nM] | other results
UGCCAAGCAGGAUAUGCACGUAAUAACAUGAGGAUCACCCAUGUGACCGAUUUAUAUUCUGCAGAAGGGCUUGGUU | 138 | 242 | –
GUCGUGUGAGGAUAUGGUUCGUCGCAGUGGCGGUCGGCGACCUAGAAGGCACAUGAGGAUCACCCAUGUAUGUG | 122 | 84 | –
AUAUAACAUGAGGAUCACCCAUGUCUCUAAAGUCGAGGAUAUGGGCAGGUUAUAUCCGAACCAGAAGGCGGGUUAU | – | – | apparent Kd (MS2 coat protein [2]; [5]): 315 nM; apparent Kd (MS2 coat protein [2]; [6]): 717 nM
GAUUAACAUGAGGAUCACCCAUGUGAGGAUAUGGACUGGCUCACUUUCCGAUUCCCGUCUAGAAGGCGCAUCUU | 38.3 | 38.3 | –
AUCUUGUCAGGAUAUCUGACAAGUGACUUCGGUCACAGUUCAGAGAAGGUACAUGAGGAUCACCCAUGUAGAAC | 17.4 | 18.6 | –
GUCAGCUCGUGAGGAUAUACAUGUGCUGGAAACAGCACUAUUAAGAUCACAUGAGGAUCACCCAUGUAGAAGGCACGAGCUGAU | 47.3 | 630 | –
GUCAGCUCGCGAGGAUAUACAACACUGCUUCGGCAGUGUAUUAAGAUCACAUGAGGAUCACCCAUGUAGAAGGCACGAGCUGAU | 10.4 | 145 | –
AAAAGGCUAGGAUAUACAUGAGGAUCACCCAUGUGAGGGCACGGCCGGCGCGGGCCCGGUAGAAGGAGUCAAAA | 18.4 | 17.6 | –
GUGGUAUUCGUAGGAUAUCCGUCGCCACCGUGUGGAGAAGGACGAACAUGAGGAUCACCCAUGUAUCAUGGUGUGGGCGUUGUC | 149 | 148 | –
CUGUGACGGUGCGCAAGUGGACGGAGAAGGCACACAUGAGGAUCACCCAUGUGAGCCUGCUAUUGUGAGGAUAUCCGUUCGUAC | 5.52 | 7.02 | –
UUCAGCUCGUGAGGAUAUACAUGUGCUGGAAACAGCACUAAUUAAUUCACAUGAGGAUCACCCAUGUAGAAGGCACGAGCUGAG | 15.7 | 18.1 | –
UUCUUUACCUAGGAUAUCUUCGGUACGGUCCGGAGAGAAGGAGGUACAUGAGGAUCACCCAUGUCCCUCUGAAA | 12.6 | 13.6 | –
AGCUACGUUUCGUAGCAGCUAGGUGAGGAUAUUCAAUUUUUCACAUGAGGAUCACCCAUGUAUGUGAAGAAGGCGCCUAGAAAA | – | – | apparent Kd (MS2 coat protein [2]; [5]): 12.3 nM; apparent Kd (MS2 coat protein [2]; [6]): 4.98 nM
UGUGUAACGGAGGAUAUAGGACUUCAACGAAGACUAGAAGGCCGAACAUGAGGAUCACCCAUGUGGUCCUCCGU | 11.9 | 14.9 | –
UGAUCUUGAGUCAGGAUAUGCUGGUAUUUUUACCAGCAGAAGGGACAUGAGGAUCACCCAUGUUCUCACUUUUU | 10.1 | 13.4 | –
GCACAUGAUACAGGAUAUGUAUUGGAAUAUAUAAUGAAUUAGAUGAAAUUGACAGAAGGGUAGACAUGAGGAUCACCCAUGUGC | 324 | 186 | –
GCCGGGUAGGCAGGAUAUCCUCGCGCAAACACAUGAGGAUCACCCAUGUACACAAAACGUGAUAUGGAGAAGGGCCGACCCACG | – | – | apparent Kd (MS2 coat protein [2]; [5]): 24.2 nM; apparent Kd (MS2 coat protein [2]; [6]): 5.66 nM
GCAUACAUUCGAGGAUAUCGGUGAACAAAUUAACGAGAAGGCGAUAUAAUGUUUAAUCUUAUAAACAUGAGGAUCACCCAUGUA | – | – | apparent Kd (MS2 coat protein [2]; [5]): 76.9 nM; apparent Kd (MS2 coat protein [2]; [6]): 31.2 nM
UAUGGUUAAGUCAGGAUAUGCUCAUAGAGGUCUGUGCAGAAGGGACAUGAGGAUCACCCAUGUAUGGUAGUGUU | 194 | 240 | –
GGAUGGGACAGAGGAUAUACGUGCUAGAGAUACUAGCAAAAUUUCCUCACAUGAGGAUCACCCAUGUAGAAGGCUGUCCUAUCG | 15.2 | 513 | –
CACUGCAUGUAAGGAUAUCGACUGGAUAACAGUCGAGAAGGUACAUGAGGAUCACCCAUGUAAAUAAUAAUAAAUAAAGCAGUG | 15.1 | 25.1 | –
AUUAAGUGAGGAUAUACAAGAUCGCUUACCGCCAAAGGCGGACAUGAGGAUCACCCAUGUAGAAGGCACAAAUU | 45.7 | 270 | –
AGUACUACAGGAUAUACAUGAGUGAUACUCAUAUCCCUUCUACAUGAGGAUCACCCAUGUAGAAGGGUAGUACA | 15.2 | 11.7 | –
CCGCAAAUGGAGGAUAUCGUAUCGGAUACGAUACGAGAAGGCUAAACAUGAGGAUCACCCAUGUGUCCUAGCGG | 14 | 15.5 | –
ACGUGUCGUGUAGGAUAUGACACAGGAAACUGGUCAGAAGGACAUGAGGAUCACCCAUGUAAAAUGUUCAAGAAUAACGUAUGC | 43.3 | 108 | –
UAUAUAUAGUAAGGAUAUGUAUUAAUUCUAUAAACAGAAGGUACUGACAUGAGGAUCACCCAUGUUUUAGUGUGGGCAUGUAGA | 49.3 | 56 | –
